Data set [1] in a line: Oxidative metabolic stability in rat liver microsomes assessed as compound remaining at 1 uM after 30 mins. Conditions: read-out: Stability. It is filed as ADME, Microsome. A digest of the protocol:
(§1)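 Test compound was incubated with mouse, rat or human liver microsomes for 30 min. The read-out is percent of parent compound remaining.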
In general terms: Microsomes from liver hold many membrane-bound enzymes, among them those of drug oxidation.

Data set [2] can be described thus: Oxidative metabolic stability in mouse liver microsomes assessed as compound remaining at 1 uM after 30 mins. The class given is ADME, Microsome. Conditions: read-out: Stability. A digest of the protocol: as §1
Data set [3] is described as follows: Oxidative metabolic stability in human liver microsomes assessed as compound remaining at 1 uM after 30 mins. It is filed as ADME, Microsome. As to conditions: read-out: Stability. Put shortly: as §1
Data set [4] addresses Mitogen-activated protein kinase 10 (Homo sapiens, UniProt P53779). Kind of data set: Inhibition of recombinant JNK3 using ser73 of c-jun as substrate preincubated for 15 mins measured after 60 mins by TR-FRET assay. A digest of the protocol:
(§2)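 Recombinant JNK enzyme assay run at 10 µM ATP. IC50 values are means of at least three experiments.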
On the technique in general: TR-FRET usually uses a lanthanide donor and a delayed reading to cut background.

For data set [5], the target named is Mitogen-activated protein kinase 8 (Homo sapiens, UniProt P45983). Kind of data set: Inhibition of recombinant JNK1 using ser73 of c-jun as substrate preincubated for 15 mins measured after 60 mins by TR-FRET assay. Put shortly: as §2
Sequence of Mitogen-activated protein kinase 8 (P45983 whole entry): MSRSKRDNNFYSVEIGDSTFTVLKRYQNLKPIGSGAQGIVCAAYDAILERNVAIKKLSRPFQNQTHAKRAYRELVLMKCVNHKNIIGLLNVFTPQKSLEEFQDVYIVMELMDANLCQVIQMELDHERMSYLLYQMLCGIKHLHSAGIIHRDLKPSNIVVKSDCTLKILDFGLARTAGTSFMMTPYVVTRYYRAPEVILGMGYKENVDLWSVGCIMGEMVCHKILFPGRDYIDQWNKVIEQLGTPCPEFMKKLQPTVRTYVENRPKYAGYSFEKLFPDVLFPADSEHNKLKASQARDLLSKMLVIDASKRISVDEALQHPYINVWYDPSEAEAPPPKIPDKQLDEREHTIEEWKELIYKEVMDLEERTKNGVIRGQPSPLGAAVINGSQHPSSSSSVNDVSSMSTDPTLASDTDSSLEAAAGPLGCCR
Data set [6] deals with Mitogen-activated protein kinase 9 (Homo sapiens, UniProt P45984). The data set is described as follows: Inhibition of recombinant JNK2 using ser73 of c-jun as substrate preincubated for 15 mins measured after 60 mins by TR-FRET assay. A digest of the protocol:
as §2

For data set [7], the target named is Mitogen-activated protein kinase 14 (Homo sapiens, UniProt Q16539). Kind of data set: Inhibition of recombinant p38alpha Thr69/71 of ATF-2 as substrate preincubated for 15 mins measured after 60 mins by TR-FRET assay.
Sequence of Mitogen-activated protein kinase 14 (Q16539 whole entry): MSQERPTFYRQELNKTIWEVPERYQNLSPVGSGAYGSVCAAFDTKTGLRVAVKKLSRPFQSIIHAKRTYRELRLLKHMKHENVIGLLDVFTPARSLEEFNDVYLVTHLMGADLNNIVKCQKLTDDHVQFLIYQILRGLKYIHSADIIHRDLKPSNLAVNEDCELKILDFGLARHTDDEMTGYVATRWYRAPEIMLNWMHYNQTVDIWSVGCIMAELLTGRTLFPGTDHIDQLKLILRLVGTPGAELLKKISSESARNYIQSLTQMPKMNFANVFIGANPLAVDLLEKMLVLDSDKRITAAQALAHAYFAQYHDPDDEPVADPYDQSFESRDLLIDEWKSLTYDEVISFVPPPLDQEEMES
Another data set has as its system MDR1. Kind of data set: Efflux ratio of permeability across MDCK2 expressing MDR1 at 5 uM after 120 mins by LC/MS/MS method. It is filed as ADME, Canis lupus familiaris, MDCK-II. As to conditions: dog, MDCK-MDR1.
Data set [8] can be described thus: Apparent permeability from apical to basolateral side of MDCK2 cells at 5 uM after 120 mins by LC/MS/MS method. It is filed as ADME, cell-based, Canis lupus familiaris, MDCK-II. Conditions: dog, MDCK.
For data set [9], the target named is Mitogen-activated protein kinase 1 (Homo sapiens, UniProt P28482). Kind of data set: Inhibition of recombinant ERK2 using Ser383 of Elk-1 as substrate preincubated for 15 mins measured after 60 mins by TR-FRET assay.
Sequence of Mitogen-activated protein kinase 1 (P28482 whole entry): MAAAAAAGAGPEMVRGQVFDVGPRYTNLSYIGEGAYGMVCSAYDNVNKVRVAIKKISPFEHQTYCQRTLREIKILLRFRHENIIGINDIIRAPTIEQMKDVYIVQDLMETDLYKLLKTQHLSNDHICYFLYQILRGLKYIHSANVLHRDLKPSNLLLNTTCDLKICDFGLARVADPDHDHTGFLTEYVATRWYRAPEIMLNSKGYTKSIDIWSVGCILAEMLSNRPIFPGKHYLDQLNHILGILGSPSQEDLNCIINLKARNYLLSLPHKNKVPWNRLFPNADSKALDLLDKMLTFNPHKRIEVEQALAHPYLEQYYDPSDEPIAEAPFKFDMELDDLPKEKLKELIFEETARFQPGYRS

Bounds are passed on as bounds.

The results in this text go back to ChEMBL document CHEMBL1821697, “Design and synthesis of brain penetrant selective JNK inhibitors with improved pharmacokinetic properties for the prevention of neurodegeneration” (Bioorg Med Chem Lett, 2011).

Broadly, the IC50 is the point on the concentration scale where inhibition reaches its midpoint. Usually efflux ratio stands for the permeability from basolateral to apical divided by that in the opposite direction, in the common usage. A word on the Papp A→B: it is the apparent permeability from the apical to the basolateral side of a cell layer.

Sequence of Mitogen-activated protein kinase 10 (P53779 whole entry): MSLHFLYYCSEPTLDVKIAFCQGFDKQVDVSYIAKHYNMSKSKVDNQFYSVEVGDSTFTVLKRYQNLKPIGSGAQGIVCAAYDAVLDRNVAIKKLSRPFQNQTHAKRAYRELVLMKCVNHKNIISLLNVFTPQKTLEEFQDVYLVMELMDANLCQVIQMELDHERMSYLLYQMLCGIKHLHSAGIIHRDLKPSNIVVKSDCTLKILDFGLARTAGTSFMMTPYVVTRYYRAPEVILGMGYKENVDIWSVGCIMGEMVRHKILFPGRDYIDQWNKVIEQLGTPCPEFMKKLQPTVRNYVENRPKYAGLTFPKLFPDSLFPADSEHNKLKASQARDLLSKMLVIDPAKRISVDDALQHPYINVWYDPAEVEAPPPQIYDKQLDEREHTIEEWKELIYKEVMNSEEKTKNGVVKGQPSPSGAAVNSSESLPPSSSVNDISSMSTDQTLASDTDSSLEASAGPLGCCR
Sequence of Mitogen-activated protein kinase 9 (P45984 whole entry): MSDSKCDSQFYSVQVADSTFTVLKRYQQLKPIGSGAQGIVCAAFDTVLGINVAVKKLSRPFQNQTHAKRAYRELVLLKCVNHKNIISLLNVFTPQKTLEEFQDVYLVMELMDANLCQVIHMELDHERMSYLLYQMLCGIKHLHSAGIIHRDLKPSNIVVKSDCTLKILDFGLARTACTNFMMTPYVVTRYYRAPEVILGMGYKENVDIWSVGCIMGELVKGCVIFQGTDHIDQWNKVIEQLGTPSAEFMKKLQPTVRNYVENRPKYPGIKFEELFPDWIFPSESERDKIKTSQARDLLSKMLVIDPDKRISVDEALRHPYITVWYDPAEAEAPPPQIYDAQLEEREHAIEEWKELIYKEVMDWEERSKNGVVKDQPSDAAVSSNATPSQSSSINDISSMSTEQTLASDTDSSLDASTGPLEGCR

For `Cn1cnc(-c2c(Br)csc2NC(=O)CN2C(=O)CCc3ncccc32)n1`, the remaining at 0.5 h, 1 µM in [1] came to 37%; in data set [2], 33%; in data set [3], 46%. Besides, the IC50 in [4] was determined as 3 nM; in data set [5], 1 nM; in [6] it was 13 nM.
In the case of `O=C(Cc1ccc(C(F)(F)F)c2ncccc12)Nc1scc(Cl)c1-c1ncn[nH]1`, the remaining at 0.5 h, 1 µM in data set [1] worked out at 1%; in data set [2], 3%; in data set [3], 32%. Moreover, the half-inhibitory concentration (IC50) in [4] was 183 nM; in [5], 81 nM; in data set [6], 24 nM.
For `O=C(Cn1c(=O)ccc2nc(C(F)(F)F)ccc21)Nc1scc(Br)c1-c1ncn[nH]1`, the remaining at 0.5 h, 1 µM in data set [1] turned out to be 2%; in data set [2], 35%; in data set [3], 64%. Also, the IC50 in [4] amounted to 14 nM; in [5], 8 nM; in data set [6], 38 nM.
In the case of `O=C(CN1C(=O)CCc2ncccc21)Nc1scc(Br)c1-c1ncco1`, the remaining at 0.5 h, 1 µM came to 0% in data set [1], 0% in data set [2] and 11% in data set [3]. For the same compound, the IC50 in data set [4] amounted to 6 nM; in data set [5], 7 nM; in data set [6], 66 nM.
As for `N#Cc1csc(NC(=O)Cn2c(=O)ccc3cc(C(F)(F)F)ccc32)c1-c1nccs1`, the remaining at 0.5 h, 1 µM in [1] stood at 76%; in data set [2], 52%; in [3], 75%. In addition, the values for the IC50 in data set [4], in data set [5] and in data set [6] were 9 nM, 7 nM and 53 nM, respectively.
Take `O=C(Cc1cccc2ncc(C(F)(F)F)cc12)Nc1scc(Br)c1-c1nc[nH]n1`: the remaining at 0.5 h, 1 µM in data set [1] was found to be 20%; in [2], 3%; in data set [3] it was 37%. In addition, the IC50 in [4] is 52 nM; in data set [5] it was 21 nM; in data set [6], 164 nM.
Consider `O=C(Cn1c(=O)ccc2cnc(C(F)(F)F)cc21)Nc1scc(Br)c1-c1ncn[nH]1`, for which the remaining at 0.5 h, 1 µM in data set [1] stood at 43%; in data set [2], 43%; in data set [3] it was 77%. The IC50 in [4] was found to be 6 nM; in data set [5], 4 nM; in data set [6], 21 nM.
For `O=C(Cn1c(=O)ccc2ccc(C(F)(F)F)cc21)Nc1scc(Br)c1-c1ncn[nH]1`, the remaining at 0.5 h, 1 µM in [1] amounted to 25%; in [2] it was 29%; in data set [3], 44%. The 50% inhibitory concentration (IC50) in [4] was found to be 9 nM; in [5], 6 nM; in [6], 21 nM.
Turning to `N#Cc1csc(NC(=O)Cn2c(=O)ccc3cc(C(F)(F)F)ccc32)c1-c1ncco1`, the values for the remaining at 0.5 h, 1 µM in data set [1], in data set [2] and in data set [3] were 2%, 4% and 24%, respectively. Further, the half-maximal inhibitory concentration (IC50) was found to be 8 nM in data set [4], 4 nM in data set [5] and 29 nM in data set [6].
As for `N#Cc1csc(NC(=O)CN2C(=O)CCc3ncccc32)c1-c1nc[nH]n1`, the figures for the remaining at 0.5 h, 1 µM in data set [1], in data set [2] and in data set [3] were 81%, 84% and 80%, respectively. Besides, the IC50 in data set [4] came to 6 nM; in [5] it was 5 nM; in [6], 18 nM.
Take `N#Cc1ccc2ccc(=O)n(CC(=O)Nc3scc(Br)c3-c3ncn[nH]3)c2c1`: the remaining at 0.5 h, 1 µM in data set [1] came out at 62%; in data set [2] it was 44%; in [3], 59%. Also, the IC50 in data set [4] amounted to 2 nM; in data set [5] it was 1 nM; in data set [6], 10 nM.
`O=C(Cc1cc(F)cc2ncccc12)Nc1scc(Br)c1-c1ncn[nH]1`: the remaining at 0.5 h, 1 µM in [1] was 18%; in data set [2] it was 5%; in data set [3], 42%. Besides, the IC50 in data set [4] turned out to be 41 nM; in data set [5], 14 nM; in [6], 140 nM.
As to `O=C(Cn1c(=O)ccn2nc(C(F)(F)F)cc12)Nc1scc(Br)c1-c1ncn[nH]1`, the remaining at 0.5 h, 1 µM stood at 42% in data set [1], 3% in data set [2] and 48% in data set [3]. For the same compound, the half-maximal inhibitory concentration (IC50) in data set [4] is 14 nM; in [5], 3 nM; in data set [6], 36 nM.
On to `O=C(Cc1cccc2ncc(F)cc12)Nc1scc(Br)c1-c1nc[nH]n1`, for which the results for the remaining at 0.5 h, 1 µM in data set [1], in [2] and in [3] were 17%, 2% and 39%, respectively. For the same compound, the IC50 in [4] came out at 30 nM; in [5], 17 nM; in data set [6] it was 92 nM.
Take `O=C(Cn1c(=O)ccc2ccc(OC(F)(F)F)cc21)Nc1scc(Br)c1-c1ncn[nH]1`: the remaining at 0.5 h, 1 µM came out at 26% in [1], 10% in data set [2] and 29% in data set [3]. For the same compound, the figures for the IC50 in data set [4], in data set [5] and in [6] were 19 nM, 11 nM and 68 nM, respectively.
With `O=C(Cn1c(=O)ccn2nccc12)Nc1scc(Br)c1-c1ncn[nH]1`, the remaining at 0.5 h, 1 µM in [1] amounted to 71%; in [2], 50%; in data set [3], 72%. Further, the IC50 in data set [4] was determined as 8 nM; in data set [5], 8 nM; in data set [6] it was 74 nM.
As to `N#Cc1csc(NC(=O)Cn2c(=O)ccc3cc(C(F)(F)F)ccc32)c1-c1cscn1`, the results for the remaining at 0.5 h, 1 µM in data set [1], in [2] and in [3] were 8%, 17% and 32%, respectively. Further, the IC50 in data set [4] amounted to 8 nM; in [5] it was 2 nM; in data set [6] it was 17 nM.
With `O=C(Cn1c(=O)ccc2cnccc21)Nc1scc(Br)c1-c1ncn[nH]1`, the remaining at 0.5 h, 1 µM in data set [1] was determined as 60%; in [2], 51%; in data set [3], 85%. The IC50 was 7 nM in data set [4], 4 nM in data set [5] and 8 nM in data set [6].
As to `O=C(Cn1c(=O)ccc2cc(OC(F)(F)F)ccc21)Nc1scc(Br)c1-c1ncn[nH]1`, the remaining at 0.5 h, 1 µM in [1] worked out at 39%; in [2], 16%; in data set [3], 64%. The IC50 in data set [4] came out at 6 nM; in data set [5], 2 nM; in data set [6] it was 12 nM.
For the compound `O=C(CN1C(=O)CCc2ncccc21)Nc1scc(Br)c1-c1nccs1`, the values for the remaining at 0.5 h, 1 µM in data set [1], in data set [2] and in [3] were 0%, 0% and 3%, respectively. The IC50 in data set [4] worked out at 15 nM; in data set [5], 13 nM; in data set [6] it was 145 nM.
Regarding `N#Cc1ccc2c(ccc(=O)n2CC(=O)Nc2scc(Br)c2-c2ncn[nH]2)c1`, the half-maximal inhibitory concentration (IC50) in data set [7] is over 50000 nM; in [9], over 50000 nM; in data set [4] it was 2 nM; in data set [5], 1 nM; in data set [6], 10 nM. In addition, in the data set on MDR1, the efflux ratio at 2 h, 5 µM turned out to be 4.18. Moreover, the Papp A→B at 2 h, 5 µM in data set [8] worked out at 3.43 ×10⁻⁶ cm/s. Further, the remaining at 0.5 h, 1 µM was 46% in data set [1], 60% in data set [2] and 69% in [3].
For `O=C(Cc1cc(C(F)(F)F)cc2ncccc12)Nc1scc(Br)c1-c1nnc[nH]1`, the results for the remaining at 0.5 h, 1 µM in [1], in data set [2] and in data set [3] were 16%, 3% and 31%, respectively. The IC50 in data set [4] is 280 nM; in [5], 178 nM; in [6], 337 nM.
Regarding `O=C(Cc1ccc(F)c2cnccc12)Nc1scc(Br)c1-c1ncn[nH]1`, the remaining at 0.5 h, 1 µM in [1] worked out at 5%; in data set [2], 34%; in [3], 44%. Also, the figures for the IC50 in data set [4], in data set [5] and in data set [6] were 24 nM, 16 nM and 68 nM, respectively.
`N#Cc1csc(NC(=O)CN2C(=O)CCc3ncccc32)c1-c1nccs1`: the figures for the remaining at 0.5 h, 1 µM in data set [1], in [2] and in data set [3] were 1%, 7% and 16%, respectively. Also, the IC50 in data set [4] was 11 nM; in data set [5], 10 nM; in data set [6], 62 nM.
As to `O=C(Cn1c(=O)ccc2c(C(F)(F)F)cccc21)Nc1scc(Br)c1-c1ncn[nH]1`, the remaining at 0.5 h, 1 µM in [1] is 1%; in data set [2], 27%; in data set [3], 49%. Also, the IC50 stood at 71 nM in data set [4], 31 nM in [5] and 193 nM in data set [6].
`O=C(CN1C(=O)CCc2ccccc21)Nc1scc(Br)c1-c1ncn[nH]1`: the remaining at 0.5 h, 1 µM in [1] turned out to be 0%; in data set [2], 0%; in data set [3], 24%.
